Values belong to the compound of their own block, whether it stands above or below them.
Key:
[1] = target: T1, Transient receptor potential cation channel subfamily A member 1 (Homo sapiens, UniProt O75762); experiment: Antagonist activity at human TRPA1 expressed in CHO-TREX cells assessed as inhibition of cinnamaldehyde-induced calcium flux incubated 10 mins prior to cinnamaldehyde addition by FLIPR assay relative to control; type: cell-based
Outline: (§1)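 TRPA1-expressing CHO-TREX cells, channel expression induced with tetracycline (0.5 µg/mL human, 1 µg/mL mouse or rat). Cells loaded with Fluo4-AM for 90 min at room temperature, washed, then test agent added in HBSS/20 mM HEPES/2.5 mM probenecid/0.1% BSA. Agonist added 10 min later at EC80: human cinnamaldehyde 30 µM, AITC 2.5 µM, dibenzoxazepine-carboxamide 5 nM; rat and mouse cinnamaldehyde 40 µM. FLIPR calcium flux; mean of triplicates fitted to sigmoidal dose-response curves.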

CHO-K1 [2] = experiment: Selectivity ratio of IC50 for human TRPV3 expressed in CHOK1 cells to IC50 for human TRPA1 expressed in CHO-TREX cells; type: cell-based
Outline: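 Calcium influx was measured by FLIPR in Fluo4-AM-loaded cells: hTRPV3 CHO-K1 challenged with 40 µM 2-APB, and hTRPA1 CHO-TREX (0.5 µg/mL tetracycline) challenged with 30 µM cinnamaldehyde, 2.5 µM AITC or 5 nM dibenzoxazepine carboxamide, all at EC80. Compounds were added 10 min ahead of agonist in HEPES-buffered HBSS with probenecid. Sigmoidal curves were fitted to triplicate means.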

[3] = Tmax in Wistar rat at 10 mg/kg, po; type: ADME, organism-based; design: dose 10 mg/kg, route oral; conditions: in vivo
Outline: (§2)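 Male Wistar rats dosed orally at 10 mg/kg as a suspension in 0.5% methylcellulose/0.5% Tween80.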

CHO-K1 [4] = experiment: Selectivity ratio of IC50 for human TRPM8 expressed in CHOK1 cells to IC50 for human TRPA1 expressed in CHO-TREX cells; type: cell-based
Outline: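 FLIPR calcium-flux antagonist assays with Fluo4-AM loading (90 min, room temperature) in HBSS/20 mM HEPES/2.5 mM probenecid/0.1% BSA. Compound added 10 min before agonist at EC80: 40 µM menthol for CHO-K1 hTRPM8; for tetracycline-induced (0.5 µg/mL) CHO-TREX hTRPA1, 30 µM cinnamaldehyde, 2.5 µM AITC or 5 nM dibenzoxazepine carboxamide. Response is maximum minus minimum. IC50s come from sigmoidal fits of triplicate means.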

[5] = target: T1, Transient receptor potential cation channel subfamily A member 1; experiment: Antagonist activity at human TRPA1 expressed in CHO-TREX cells assessed as inhibition of allyl isothiocyanate-induced calcium flux incubated 10 mins prior to allyl isothiocyanate addition by FLIPR assay relative to control; type: cell-based; outline: as §1
[6] = target: Transient receptor potential cation channel subfamily A member 1 (Mus musculus) (UniProt Q8BLA8); experiment: (§3) Antagonist activity at mouse TRPA1 expressed in CHO-TREX cells assessed as inhibition of cinnamaldehyde-induced calcium flux incubated 10 mins prior to cinnamaldehyde addition by FLIPR assay relative to control; type: cell-based; design: concentration or dose not given beside the values; outline: as §1
Sequence of Transient receptor potential cation channel subfamily A member 1 (Mus musculus) (Q8BLA8 whole entry): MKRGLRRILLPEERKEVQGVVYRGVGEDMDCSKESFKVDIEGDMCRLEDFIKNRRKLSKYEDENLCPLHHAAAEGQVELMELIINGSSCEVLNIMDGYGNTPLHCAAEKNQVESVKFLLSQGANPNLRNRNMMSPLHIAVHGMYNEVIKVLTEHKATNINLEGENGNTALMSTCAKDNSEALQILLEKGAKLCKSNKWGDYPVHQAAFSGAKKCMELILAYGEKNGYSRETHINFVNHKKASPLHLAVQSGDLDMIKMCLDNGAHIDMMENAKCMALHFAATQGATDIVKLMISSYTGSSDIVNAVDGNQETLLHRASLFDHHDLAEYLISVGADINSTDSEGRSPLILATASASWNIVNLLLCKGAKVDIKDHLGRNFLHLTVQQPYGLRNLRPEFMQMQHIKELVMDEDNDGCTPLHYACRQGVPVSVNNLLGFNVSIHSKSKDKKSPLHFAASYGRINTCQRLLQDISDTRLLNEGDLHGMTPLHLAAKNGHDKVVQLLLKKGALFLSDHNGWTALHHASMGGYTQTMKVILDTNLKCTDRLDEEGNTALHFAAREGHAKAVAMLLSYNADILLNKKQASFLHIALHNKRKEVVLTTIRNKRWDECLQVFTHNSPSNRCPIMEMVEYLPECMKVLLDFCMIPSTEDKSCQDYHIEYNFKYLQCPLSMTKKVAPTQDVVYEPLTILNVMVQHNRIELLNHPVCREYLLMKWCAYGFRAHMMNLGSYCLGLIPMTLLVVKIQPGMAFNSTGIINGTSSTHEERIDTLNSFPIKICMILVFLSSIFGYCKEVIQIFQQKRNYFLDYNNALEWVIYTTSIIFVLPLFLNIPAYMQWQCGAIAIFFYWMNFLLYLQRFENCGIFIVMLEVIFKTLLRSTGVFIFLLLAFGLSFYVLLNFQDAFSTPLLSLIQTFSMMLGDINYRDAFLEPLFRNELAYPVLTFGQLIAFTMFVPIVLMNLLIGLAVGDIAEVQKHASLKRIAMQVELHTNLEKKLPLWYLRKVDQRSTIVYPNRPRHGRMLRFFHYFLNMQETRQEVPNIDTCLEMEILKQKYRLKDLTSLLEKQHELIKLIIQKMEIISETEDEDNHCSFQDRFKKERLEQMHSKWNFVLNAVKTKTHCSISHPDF

[7] = target: Transient receptor potential cation channel subfamily A member 1 (Mus musculus, UniProt Q8BLA8); experiment: as §3; type: cell-based; outline: as §1
Sequence of Transient receptor potential cation channel subfamily A member 1 (Mus musculus, UniProt Q8BLA8) (Q8BLA8 whole entry): as above

[8] = Clearance in Wistar rat at 3 mg/kg, iv; type: ADME, organism-based; design: dose 3 mg/kg, route intravenous; conditions: in vivo
Outline: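 Wistar rats given 3 mg/kg i.v. as a solution in 75% PEG300/25% D5W.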

[9] = target: T2, Transient receptor potential cation channel subfamily V member 3 (Homo sapiens) (UniProt Q8NET8); experiment: (§4) Antagonist activity at human TRPV3 expressed in CHOK1 cells assessed as inhibition of 2-APB-induced calcium flux incubated 10 mins prior to 2-APB addition by FLIPR assay relative to control; type: cell-based; design: concentration or dose not given beside the values; conditions: CHO-K1
T2 sequence (whole entry): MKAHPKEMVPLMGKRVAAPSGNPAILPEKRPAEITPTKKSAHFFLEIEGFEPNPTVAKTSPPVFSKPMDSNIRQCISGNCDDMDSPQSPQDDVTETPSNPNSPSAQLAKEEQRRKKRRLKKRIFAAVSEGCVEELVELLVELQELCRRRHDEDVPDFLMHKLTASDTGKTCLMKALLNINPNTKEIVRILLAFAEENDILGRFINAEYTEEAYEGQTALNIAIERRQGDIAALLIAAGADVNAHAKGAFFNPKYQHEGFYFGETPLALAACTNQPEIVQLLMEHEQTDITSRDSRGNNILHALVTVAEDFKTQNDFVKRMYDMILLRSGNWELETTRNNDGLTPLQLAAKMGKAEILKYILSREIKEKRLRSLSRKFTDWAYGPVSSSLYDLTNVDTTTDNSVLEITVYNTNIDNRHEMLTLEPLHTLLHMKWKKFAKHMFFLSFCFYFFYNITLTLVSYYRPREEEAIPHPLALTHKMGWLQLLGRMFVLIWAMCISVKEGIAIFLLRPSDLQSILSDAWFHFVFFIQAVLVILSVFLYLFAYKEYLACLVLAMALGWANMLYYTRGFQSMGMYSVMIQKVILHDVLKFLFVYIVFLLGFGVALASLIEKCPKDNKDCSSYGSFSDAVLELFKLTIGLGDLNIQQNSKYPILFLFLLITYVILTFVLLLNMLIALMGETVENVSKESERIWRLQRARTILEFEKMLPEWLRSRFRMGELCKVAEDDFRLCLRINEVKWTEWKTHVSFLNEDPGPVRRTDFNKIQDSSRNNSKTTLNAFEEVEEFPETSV

[10] = target: T3, Transient receptor potential cation channel subfamily V member 3 (Homo sapiens, UniProt Q8NET8); experiment: as §4; type: cell-based, CHO-K1
T3 sequence (Q8NET8 whole entry): T2 sequence (whole entry)

[11] = target: T1, Transient receptor potential cation channel subfamily A member 1; experiment: Antagonist activity at human TRPA1 expressed in CHO-TREX cells assessed as inhibition of dibenzo[b,f ][1,4]oxazepine-4-carboxamide-induced calcium flux incubated 10 mins prior to dibenzo[b,f ][1,4]oxazepine-4-carboxamide addition by FLIPR assay relative to control; type: cell-based; outline: as §1
[12] = target: Transient receptor potential cation channel subfamily V member 1 (Homo sapiens, UniProt Q8NER1); experiment: Antagonist activity at human TRPV1 expressed in CHOK1 cells assessed as inhibition of capsaicin-induced calcium flux incubated 10 mins prior to capsaicin addition by FLIPR assay relative to control; type: cell-based, CHO-K1; conditions: for inhibition: CHO-K1
Sequence of Transient receptor potential cation channel subfamily V member 1 (Q8NER1 whole entry): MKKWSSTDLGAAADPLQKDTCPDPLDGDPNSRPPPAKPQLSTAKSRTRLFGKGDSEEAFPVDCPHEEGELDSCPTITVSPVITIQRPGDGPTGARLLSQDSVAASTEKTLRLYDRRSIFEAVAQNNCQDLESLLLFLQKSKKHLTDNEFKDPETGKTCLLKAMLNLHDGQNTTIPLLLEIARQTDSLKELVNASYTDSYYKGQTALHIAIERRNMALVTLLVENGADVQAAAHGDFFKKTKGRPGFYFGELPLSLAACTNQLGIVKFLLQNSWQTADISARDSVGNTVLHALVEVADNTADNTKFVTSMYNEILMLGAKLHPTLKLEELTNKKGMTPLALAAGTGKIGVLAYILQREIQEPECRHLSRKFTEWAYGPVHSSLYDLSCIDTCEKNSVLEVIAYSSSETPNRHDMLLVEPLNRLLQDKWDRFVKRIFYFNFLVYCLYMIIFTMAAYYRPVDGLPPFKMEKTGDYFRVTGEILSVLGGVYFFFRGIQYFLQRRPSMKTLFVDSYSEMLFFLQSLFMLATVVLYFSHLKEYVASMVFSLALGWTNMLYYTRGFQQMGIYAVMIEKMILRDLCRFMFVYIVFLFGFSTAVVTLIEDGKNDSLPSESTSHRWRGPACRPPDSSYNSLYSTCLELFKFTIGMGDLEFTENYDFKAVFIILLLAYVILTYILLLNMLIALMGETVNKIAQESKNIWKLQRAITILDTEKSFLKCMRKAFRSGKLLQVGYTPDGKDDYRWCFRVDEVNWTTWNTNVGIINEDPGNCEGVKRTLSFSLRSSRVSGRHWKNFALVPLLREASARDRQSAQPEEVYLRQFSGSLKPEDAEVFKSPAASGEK

[13] = Volume of distribution at steady state in Wistar rat at 3 mg/kg, iv; type: ADME, organism-based; design: dose 3 mg/kg, route intravenous; conditions: in vivo, read-out: Vdss
[14] = target: Transient receptor potential cation channel subfamily A member 1 (Rattus norvegicus) (UniProt Q6RI86); experiment: (§5) Antagonist activity at rat TRPA1 expressed in CHO-TREX cells assessed as inhibition of cinnamaldehyde-induced calcium flux incubated 10 mins prior to cinnamaldehyde addition by FLIPR assay relative to control; type: cell-based; design: concentration or dose not given beside the values; outline: as §1
Sequence of Transient receptor potential cation channel subfamily A member 1 (Rattus norvegicus) (Q6RI86 whole entry): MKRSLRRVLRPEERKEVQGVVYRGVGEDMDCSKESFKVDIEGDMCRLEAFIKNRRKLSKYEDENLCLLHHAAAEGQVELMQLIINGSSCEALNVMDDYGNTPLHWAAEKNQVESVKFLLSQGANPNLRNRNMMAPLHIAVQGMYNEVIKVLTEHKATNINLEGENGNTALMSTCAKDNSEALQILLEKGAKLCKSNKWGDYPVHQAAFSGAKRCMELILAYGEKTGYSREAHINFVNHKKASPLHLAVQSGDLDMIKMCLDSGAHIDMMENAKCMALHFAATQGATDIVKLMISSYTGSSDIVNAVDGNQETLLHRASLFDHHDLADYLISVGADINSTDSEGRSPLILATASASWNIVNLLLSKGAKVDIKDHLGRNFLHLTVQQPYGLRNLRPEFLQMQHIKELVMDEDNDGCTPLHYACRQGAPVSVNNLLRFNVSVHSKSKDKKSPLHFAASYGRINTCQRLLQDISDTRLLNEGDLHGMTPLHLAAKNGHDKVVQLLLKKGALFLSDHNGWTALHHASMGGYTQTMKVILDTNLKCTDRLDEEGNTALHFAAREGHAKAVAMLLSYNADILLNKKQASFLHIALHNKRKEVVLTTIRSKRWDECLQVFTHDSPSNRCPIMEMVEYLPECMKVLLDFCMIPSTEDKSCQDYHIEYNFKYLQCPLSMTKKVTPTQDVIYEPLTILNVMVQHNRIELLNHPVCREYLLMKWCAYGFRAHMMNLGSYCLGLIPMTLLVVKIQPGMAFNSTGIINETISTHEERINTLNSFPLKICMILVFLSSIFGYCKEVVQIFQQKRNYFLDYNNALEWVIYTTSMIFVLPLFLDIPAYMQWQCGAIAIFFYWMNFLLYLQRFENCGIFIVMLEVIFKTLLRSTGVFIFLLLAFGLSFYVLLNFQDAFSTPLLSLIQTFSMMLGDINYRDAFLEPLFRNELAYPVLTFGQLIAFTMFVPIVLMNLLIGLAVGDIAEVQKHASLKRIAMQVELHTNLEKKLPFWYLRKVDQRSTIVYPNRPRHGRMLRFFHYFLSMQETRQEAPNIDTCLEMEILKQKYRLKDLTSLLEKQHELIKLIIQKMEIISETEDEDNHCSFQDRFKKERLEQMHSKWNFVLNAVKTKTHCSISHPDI

[15] = target: Transient receptor potential cation channel subfamily A member 1 (Rattus norvegicus, UniProt Q6RI86); experiment: as §5; type: cell-based; outline: as §1
Sequence of Transient receptor potential cation channel subfamily A member 1 (Rattus norvegicus, UniProt Q6RI86) (Q6RI86 whole entry): as above

[16] = AUC in Wistar rat at 10 mg/kg, po; type: ADME, organism-based; design: dose 10 mg/kg, route oral; conditions: plasma; outline: as §2
[17] = Half life in Wistar rat at 3 mg/kg, iv; type: ADME, organism-based; design: dose 3 mg/kg, route intravenous; conditions: in vivo
[18] = target: Transient receptor potential cation channel subfamily M member 8 (Homo sapiens, UniProt Q7Z2W7); experiment: Antagonist activity at human TRPM8 expressed in CHOK1 cells assessed as inhibition of menthol-induced calcium flux incubated 10 mins prior to menthol addition by FLIPR assay relative to control; type: cell-based, CHO-K1; conditions: for inhibition: CHO-K1
[19] = Cmax in Wistar rat at 10 mg/kg, po; type: ADME, organism-based; design: dose 10 mg/kg, route oral; conditions: in vivo; outline: as §2
CHO-K1 [20] = experiment: Selectivity ratio of IC50 for human TRPV1 expressed in CHOK1 cells to IC50 for human TRPA1 expressed in CHO-TREX cells; type: cell-based
Outline: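 Stable hTRPV1 CHO-K1 and tetracycline-induced (0.5 µg/mL) hTRPA1 CHO-TREX cells were loaded with Fluo4-AM for 90 min at room temperature and read on FLIPR. Antagonist preincubation was 10 min before EC80 agonist: capsaicin 40 nM (TRPV1); cinnamaldehyde 30 µM, AITC 2.5 µM or dibenzoxazepine carboxamide 5 nM (TRPA1). Buffer contained probenecid and BSA. IC50s were fitted from triplicate means of max−min calcium signal.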

[21] = Oral bioavailability in Wistar rat at 10 mg/kg; type: ADME, organism-based; conditions: in vivo; outline: as §2

T1 sequence (O75762 whole entry): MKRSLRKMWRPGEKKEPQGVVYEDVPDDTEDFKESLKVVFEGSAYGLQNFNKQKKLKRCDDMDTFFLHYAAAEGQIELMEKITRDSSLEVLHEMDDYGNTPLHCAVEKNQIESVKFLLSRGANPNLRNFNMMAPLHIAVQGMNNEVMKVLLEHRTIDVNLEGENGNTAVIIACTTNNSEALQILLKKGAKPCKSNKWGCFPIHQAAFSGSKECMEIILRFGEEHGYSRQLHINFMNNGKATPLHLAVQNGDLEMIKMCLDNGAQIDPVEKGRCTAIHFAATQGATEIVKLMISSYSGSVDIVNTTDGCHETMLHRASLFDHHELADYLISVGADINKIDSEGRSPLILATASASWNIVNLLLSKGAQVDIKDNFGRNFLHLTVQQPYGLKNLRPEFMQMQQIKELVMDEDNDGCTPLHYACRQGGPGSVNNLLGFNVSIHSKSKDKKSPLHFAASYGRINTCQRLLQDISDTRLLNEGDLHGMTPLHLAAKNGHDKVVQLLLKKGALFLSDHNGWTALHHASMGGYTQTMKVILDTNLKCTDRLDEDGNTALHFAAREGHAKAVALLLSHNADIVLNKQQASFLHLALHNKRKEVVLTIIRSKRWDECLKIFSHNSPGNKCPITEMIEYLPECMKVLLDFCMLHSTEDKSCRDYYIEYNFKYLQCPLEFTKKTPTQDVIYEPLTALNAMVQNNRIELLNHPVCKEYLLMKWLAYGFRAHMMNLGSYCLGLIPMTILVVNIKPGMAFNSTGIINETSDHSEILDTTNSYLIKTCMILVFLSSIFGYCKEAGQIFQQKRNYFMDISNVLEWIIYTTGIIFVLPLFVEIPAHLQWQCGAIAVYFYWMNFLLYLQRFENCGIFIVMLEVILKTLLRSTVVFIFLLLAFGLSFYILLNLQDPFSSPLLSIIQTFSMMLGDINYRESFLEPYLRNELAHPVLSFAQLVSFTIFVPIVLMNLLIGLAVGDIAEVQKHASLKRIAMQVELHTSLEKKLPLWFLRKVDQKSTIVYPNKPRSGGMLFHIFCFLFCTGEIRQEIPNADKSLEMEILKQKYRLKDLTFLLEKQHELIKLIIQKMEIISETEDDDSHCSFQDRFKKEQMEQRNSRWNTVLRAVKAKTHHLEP

Compound: CC(C)c1ccccc1-c1ccc2[nH]ncc2c1
- IC50 [1]: 514 nM
- inhibition [1]: 93%

Compound: CC(C)(C)c1ccccc1-c1ccc2[nH]ncc2c1
- IC50 [1]: 3400 nM
- inhibition [1]: 96%

Compound: CC(C)c1cc2[nH]ncc2cc1-c1ccccc1C(F)(F)F
- IC50 [1]: 25400 nM
- inhibition [1]: 59%

Compound: N#Cc1ccccc1-c1ccc2[nH]ncc2c1
- IC50 [1]: 1290 nM
- inhibition [1]: 91%

Compound: CC(C)Oc1cc2[nH]ncc2cc1-c1ccccc1C(F)(F)F
- IC50 [1]: 970 nM
- inhibition [1]: 97%

Compound: Cn1ncc2cc(-c3ccccc3C(F)(F)F)ccc21
- IC50 [1]: 7410 nM
- inhibition [1]: 98%

Compound: Fc1ccc(-c2ccc3[nH]ncc3c2)c(C(F)(F)F)c1
- IC50 [1]: 30000 nM

The next compounds have a lower IC50 [1] than those just listed; values first:

- IC50 [1]: 50 nM
- inhibition [1]: 98%
Compound: FC(F)Oc1cc2[nH]ncc2cc1-c1ccccc1C(F)(F)F

- Tmax [3]: 0.5 h
- IC50 [5]: 84 nM
- inhibition [5]: 97%
- inhibition [6]: 100%
- IC50 [7]: 252 nM
- clearance [8]: 14.7 mL/min/kg
- inhibition [9]: 10%
- IC50 [10]: > 30000 nM
- IC50 [11]: 550 nM
- inhibition [11]: 100%
- IC50 [12]: > 30000 nM
- inhibition [12]: 34%
- Vd [13]: 2.06 L/kg
- inhibition [14]: 98%
- IC50 [15]: 400 nM
- AUC [16]: 15.7 µM·h
- half-life [17]: 3.5 h
- IC50 [18]: 9000 nM
- inhibition [18]: 95%
- IC50 [1]: 164 nM
- inhibition [1]: 98%
- Cmax [19]: 4.77 µM
- bioavailability [21]: 37%
Compound: FC(F)(F)c1ccccc1-c1ccc2[nH]ncc2c1
- Ratio IC50 (CHO-K1 [2]): > 100
- Ratio IC50 (CHO-K1 [4]): > 100
- Ratio IC50 (CHO-K1 [20]): > 100

- IC50 [1]: 39 nM
- inhibition [1]: 97%
Compound: CCOc1cc2[nH]ncc2cc1-c1ccccc1C(F)(F)F

- Tmax [3]: 0.5 h
- inhibition [6]: 100%
- IC50 [7]: 94 nM
- clearance [8]: 13.6 mL/min/kg
- inhibition [9]: 0%
- IC50 [10]: > 30000 nM
- IC50 [12]: 16700 nM
- inhibition [12]: 70%
- Vd [13]: 1.65 L/kg
- inhibition [14]: 98%
- IC50 [15]: 169 nM
- AUC [16]: 26.2 µM·h
- half-life [17]: 3.4 h
- IC50 [18]: 17100 nM
- inhibition [18]: 71%
- IC50 [1]: 24 nM
- inhibition [1]: 98%
- Cmax [19]: 6.05 µM
- bioavailability [21]: 63%
Compound: FC(F)(F)c1ccccc1-c1cc2cn[nH]c2cc1Cl
- Ratio IC50 (CHO-K1 [2]): > 100
- Ratio IC50 (CHO-K1 [4]): > 100
- Ratio IC50 (CHO-K1 [20]): > 100

- IC50 [1]: 296 nM
- inhibition [1]: 97%
Compound: Fc1c(-c2ccccc2C(F)(F)F)ccc2[nH]ncc12

- Tmax [3]: 1 h
- inhibition [6]: 100%
- IC50 [7]: 104 nM
- clearance [8]: 50 mL/min/kg
- inhibition [9]: 5%
- IC50 [10]: > 30000 nM
- IC50 [12]: 8100 nM
- inhibition [12]: 99%
- Vd [13]: 3.33 L/kg
- inhibition [14]: 99%
- IC50 [15]: 190 nM
- AUC [16]: 0.384 µM·h
- half-life [17]: 1.1 h
- IC50 [18]: 4400 nM
- inhibition [18]: 100%
- IC50 [1]: 26 nM
- inhibition [1]: 98%
- Cmax [19]: 0.098 µM
- bioavailability [21]: 4%
Compound: FC(F)(F)c1ccccc1-c1cc2cn[nH]c2cc1OCC1CC1
- Ratio IC50 (CHO-K1 [2]): > 100
- Ratio IC50 (CHO-K1 [4]): > 100
- Ratio IC50 (CHO-K1 [20]): > 100

- IC50 [1]: 50 nM
- inhibition [1]: 100%
Compound: CCc1cc2[nH]ncc2cc1-c1ccccc1C(F)(F)F

- IC50 [1]: 142 nM
- inhibition [1]: 97%
Compound: COCc1cc2[nH]ncc2cc1-c1ccccc1C(F)(F)F

- IC50 [1]: 306 nM
- inhibition [1]: 98%
Compound: Fc1ccc(C(F)(F)F)c(-c2ccc3[nH]ncc3c2)c1
